Data as given in ChEMBL document CHEMBL1130100, “Stabilized analogs of thymopentin. 3. Evaluation of ketomethylene pseudopeptides for antiarthritic properties” (1997).
Several values for one entry are separate records, joined by “and”; a condition that tells them apart may be missing. Equal values may be shown once.

Experiments:
Format in all cases: functional
Mus musculus [1] = experiment: (§1) Extent of paw swelling after treatment with thymopentin-5 (TP-5) compound in the Mouse Type II collagen arthritis at a dosage of 1.0 mg/kg on day 44
Summary of the method: (§2)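 DBA/1 Lac mice immunized with bovine type II collagen (100 μg) in Freund's complete adjuvant at four to six back sites, then boosted ip (100 μg) on day 21. Dosing was iv in sterile saline every second day from day 19 through day 40, 12 mice per dose. Each hind paw was measured by caliper. Result given as % of untreated swelling after subtracting age-matched normal paw.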

Mus musculus [2] = experiment: On set and incidence of arthritis in the Mouse Type II collagen model at 0.5 dose mg/kg on day 40, expressed as ratio of number treated to that of control
Summary of the method: (§3)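 DBA/1 Lac mice sensitized with bovine type II collagen (100 μg) in Freund's complete adjuvant, ip boost (100 μg) on day 21. Freshly dissolved compound in sterile saline was given iv every second day, day 19 through day 40, groups of 12. A mouse was scored arthritic if erythema or edema was present on any digit, paw or appendage. Incidence reported as number positive of 12.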

Mus musculus [3] = experiment: On set and incidence of arthritis in the Mouse Type II collagen model at 0.5 dose mg/kg on day 37, expressed as ratio of number treated to that of control; summary of the method: as §3
Mus musculus [4] = experiment: On set and incidence of arthritis in the Mouse Type II collagen model at 0.5 dose mg/kg on day 44, expressed as ratio of number treated to that of control; summary of the method: as §3
Mus musculus [5] = experiment: On set and incidence of arthritis in the Mouse Type II collagen model following 0.5 mg/kg on day 30.; summary of the method: as §3
Mus musculus [6] = experiment: as §1; summary of the method: as §2; remark: listed apart in the source
Rattus norvegicus [7] = experiment: extent of paw swelling following treatment with the compound in the rat adjuvant arthritis model observed on day 19 at 0.050 mg/kg dose; conditions: dose 0.05 mg/kg
Summary of the method: (§4)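 Rat adjuvant arthritis with iv dosing every second day, starting 2 days before the adjuvant/antigen challenge. Initial doses ranged 0.05 to 0.50 mg/kg, eight rats per dose. Each hind paw was measured by caliper. Swelling minus age-matched normal paw, expressed as % of untreated animals.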

Rattus norvegicus [8] = experiment: extent of paw swelling following treatment with the compound in the rat adjuvant arthritis model observed on day 16 at 0.050 mg/kg dose; conditions: dose 0.05 mg/kg; summary of the method: as §4
Mus musculus [9] = experiment: 60 Extent of paw swelling after treatment with thymopentin-5 (TP-5) compound in the Mouse Type II collagen arthritis at a dosage of 1.0 mg/kg on day 30; summary of the method: as §2
Rattus norvegicus [10] = experiment: extent of paw swelling following treatment with the compound in the rat adjuvant arthritis model observed on day 12 at 0.050 mg/kg dose; conditions: dose 0.05 mg/kg; summary of the method: as §4
Mus musculus [11] = experiment: Extent of paw swelling after treatment with thymopentin-5 (TP-5) compound in the Mouse Type II collagen arthritis at 1 mg/kg on day 30.; conditions: 1 mg/kg; summary of the method: as §2
Rattus norvegicus [12] = experiment: extent of paw swelling following treatment with the compound in the rat adjuvant arthritis model observed on day 16 at 0.50 mg/kg dose; conditions: dose 0.5 mg/kg; summary of the method: as §4
Rattus norvegicus [13] = experiment: extent of paw swelling following treatment with the compound in the rat adjuvant arthritis model observed on day 19 at 0.50 mg/kg dose; conditions: dose 0.5 mg/kg; summary of the method: as §4
Rattus norvegicus [14] = experiment: extent of paw swelling following treatment with the compound in the rat adjuvant arthritis model observed on day 12 at 0.50 mg/kg dose; conditions: dose 0.5 mg/kg; summary of the method: as §4
Mus musculus [15] = experiment: Extent of paw swelling after treatment with thymopentin-5 (TP-5) compound in the Mouse Type II collagen arthritis at a dosage of 0.03 mg/kg on day 30; summary of the method: as §2

Row | SMILES | Paw swelling (Mus musculus [1]) | No. of mice (Mus musculus [2]) | No. of mice (Mus musculus [3]) | No. of mice (Mus musculus [4]) | No. of mice (Mus musculus [5]; 0.5 mg/kg) | Paw swelling (Mus musculus [6]) | Paw swelling (Rattus norvegicus [7]) | Paw swelling (Rattus norvegicus [8]) | Paw swelling (Mus musculus [9]) | Paw swelling (Rattus norvegicus [10]) | Paw swelling (Mus musculus [11]) | Paw swelling (Rattus norvegicus [12]) | Paw swelling (Rattus norvegicus [13]) | Paw swelling (Rattus norvegicus [14]) | No. of mice (Mus musculus [5]) | Paw swelling (Mus musculus [15])
1 | CCCCC(CC(=O)[C@@H](N)CCCN=C(N)N)C(=O)N[C@@H](CC(=O)O)C(=O)NC(C(=O)C[C@H](C(=O)O)C(C)C)C(C)C (stereo in doubt; 1h-A) | 63% | 10 | 10 | 10 | 7 | 95% and 75% and 63% | – | – | – | – | – | – | – | – | – | –
2 | CCCC[C@@H](C(=O)N[C@@H](CC(=O)O)C(=O)N[C@H](C(=O)C[C@H](C(=O)O)C(C)C)C(C)C)N(C)C(=O)[C@@H](N)CCCN=C(N)N (stereo in doubt; 1m-A) | – | 7 | 6 | 7 | 3 | – | 45% | 80% | 60% | 0% | 73% and 58% | – | – | – | – | –
3 | CC(C)[C@H](CC(=O)[C@H](CC(=O)O)NC(=O)[C@H](CCCCN)NC(=O)[C@@H](N)CCCN=C(N)N)C(=O)N[C@@H](Cc1ccccc1)C(=O)O (stereo in doubt; 3a-A) | – | – | 8 | 9 | – | – | – | – | – | – | – | 100% | 39% | 0% | 5 | 30% and 70% and 73%
